Assay results published in ChEMBL document CHEMBL1123812, “Pyrroloisoquinoline antidepressants. 2. In-depth exploration of structure-activity relationships” (J Med Chem, 1987).

How the values were obtained:
[1] = target: Norepinephrine transporter (Rattus norvegicus, UniProt Q9WTR4); test: Inhibition of uptake of tritiated norepinephrine (NE) in rat synaptosomes; format: subcellular, Brain
[2] = target: Sodium-dependent serotonin transporter (Rattus norvegicus) (UniProt P31652); test: Ability to inhibit the uptake of [3H]- serotonin(5-HT) 0.1 uM concentration at rat brain synaptosomes; format: functional, subcellular
Outline: (§1)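 Male Wistar rat brain synaptosomes (P2 fraction): hypothalamus for NE, striatum for DA, cerebral cortex for 5-HT. Buffer is Tris- or HEPES-buffered salt medium with glucose, ascorbate and nialamide, pH 7.4 at 37 °C. Preincubated 10 min at 37 °C with compound. Uptake started with [3H]NE 100–300 nM, [3H]DA 50–300 nM or [3H]5-HT 100–200 nM, incubated 3 min (DA) or 6–10 min (NE, 5-HT). Blanks held on ice. Filtered, counted by scintillation.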

[3] = target: Sodium-dependent dopamine transporter (Rattus norvegicus) (UniProt P23977); test: Ability to inhibit the uptake of [3H]dopamine (DA) 0.1 uM concentration at rat brain synaptosomes; format: functional, subcellular; outline: as §1
[4] = target: Norepinephrine transporter (Rattus norvegicus) (UniProt Q9WTR4); test: Ability to inhibit the uptake of [3H]norepinephrine (NE) 0.1 uM concentration at rat brain synaptosomes; format: functional, subcellular; outline: as §1
[5] = target: Sodium-dependent dopamine transporter (Rattus norvegicus, UniProt P23977); test: Inhibition of the uptake of tritiated dopamine (DA) in rat synaptosomes; format: subcellular, Brain
Mus musculus [6] = organism: Mus musculus; test: Gross behavioral effects ascertained in mice; W indicates weak stimulant or depressant activity of little significance.; format: functional, organism-based
Outline: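 Male Swiss Webster mice, 18–24 g, three per dose, given ip doses of 1, 3, 10, 30, 100 and 300 mg/kg. Observed for gross behavior and held for 4 days. Scored as weak (W), stimulant (S), depressant (D) or convulsant (C).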

Mus musculus [7] = organism: Mus musculus; test: Antagonism of tetrabenazine (TBZ)-induced depression measured in mice by motor activity; format: functional; settings: Mus musculus; read-out: ED50
Outline: (§2)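 Nonfasted male Swiss Webster mice, 18–24 g, ten per dose level and in saline controls. Test compound given ip 30 min before tetrabenazine 32 mg/kg ip; dose expressed as free base. Motor activity and ptosis scored. Control response ≤90% corrected by Abbott's formula.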

Mus musculus [8] = organism: Mus musculus; test: Antagonism of tetrabenazine (TBZ)-induced depression in mice measured for ptosis; format: functional; settings: Mus musculus; read-out: ED50; outline: as §2
[9] = target: D(2) dopamine receptor (Rattus norvegicus) (UniProt P61169); test: Binding affinity towards dopamine receptor D2 at 1.0 uM concentration
Outline: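 Rat brain crude synaptic membranes in 20 mM NaHEPES pH 7.5. Ligands: α1 cortex […] 0.4 nM, nonspecific with (-)-NE 100 μM, 30 min at 25 °C. […] D2 striatum [3H]spiperone 0.05 nM with (+)-butaclamol 1 μM, 45 min at 37 °C. S1 cortex [3H]5-HT 1 nM plus glutathione and MgCl2, with 5-HT 10 μM, 20 min at 37 °C. […] Samples filtered on GF/B and counted.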

Sequence of Sodium-dependent dopamine transporter (P23977 whole entry): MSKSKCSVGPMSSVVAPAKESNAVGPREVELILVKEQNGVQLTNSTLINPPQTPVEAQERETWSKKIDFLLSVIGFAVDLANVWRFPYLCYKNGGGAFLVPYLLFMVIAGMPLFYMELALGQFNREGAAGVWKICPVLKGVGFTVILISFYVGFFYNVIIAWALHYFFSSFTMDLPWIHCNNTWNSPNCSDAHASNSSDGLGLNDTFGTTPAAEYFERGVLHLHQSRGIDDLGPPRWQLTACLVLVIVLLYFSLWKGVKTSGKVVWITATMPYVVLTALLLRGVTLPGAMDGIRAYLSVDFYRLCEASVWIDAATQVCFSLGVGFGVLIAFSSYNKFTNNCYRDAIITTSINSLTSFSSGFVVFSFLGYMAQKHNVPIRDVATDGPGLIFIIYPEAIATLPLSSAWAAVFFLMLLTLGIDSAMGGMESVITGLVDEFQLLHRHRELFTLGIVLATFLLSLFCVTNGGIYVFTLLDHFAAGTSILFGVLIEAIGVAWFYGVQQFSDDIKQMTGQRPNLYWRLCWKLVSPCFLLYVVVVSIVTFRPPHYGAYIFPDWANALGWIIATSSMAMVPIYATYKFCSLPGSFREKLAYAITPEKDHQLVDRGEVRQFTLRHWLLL
Sequence of Sodium-dependent dopamine transporter (Rattus norvegicus) (P23977 whole entry): as above
Sequence of Sodium-dependent serotonin transporter (Rattus norvegicus) (P31652 whole entry): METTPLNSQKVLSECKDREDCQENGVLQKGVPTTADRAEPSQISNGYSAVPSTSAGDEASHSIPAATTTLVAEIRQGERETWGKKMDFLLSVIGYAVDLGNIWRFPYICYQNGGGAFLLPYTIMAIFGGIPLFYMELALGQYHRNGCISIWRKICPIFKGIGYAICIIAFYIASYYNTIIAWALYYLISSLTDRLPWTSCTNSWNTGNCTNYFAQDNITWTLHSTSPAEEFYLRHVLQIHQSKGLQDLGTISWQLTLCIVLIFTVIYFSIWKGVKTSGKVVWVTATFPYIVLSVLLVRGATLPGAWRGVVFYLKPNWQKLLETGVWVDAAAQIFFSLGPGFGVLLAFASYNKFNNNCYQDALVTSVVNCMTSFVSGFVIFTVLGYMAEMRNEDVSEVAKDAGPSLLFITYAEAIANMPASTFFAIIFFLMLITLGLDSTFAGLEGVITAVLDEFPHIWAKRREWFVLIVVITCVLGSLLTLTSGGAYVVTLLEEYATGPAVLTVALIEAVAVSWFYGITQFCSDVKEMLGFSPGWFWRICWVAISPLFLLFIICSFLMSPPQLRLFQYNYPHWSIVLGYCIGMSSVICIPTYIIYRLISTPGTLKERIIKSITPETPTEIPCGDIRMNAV
Sequence of Norepinephrine transporter (Q9WTR4 whole entry): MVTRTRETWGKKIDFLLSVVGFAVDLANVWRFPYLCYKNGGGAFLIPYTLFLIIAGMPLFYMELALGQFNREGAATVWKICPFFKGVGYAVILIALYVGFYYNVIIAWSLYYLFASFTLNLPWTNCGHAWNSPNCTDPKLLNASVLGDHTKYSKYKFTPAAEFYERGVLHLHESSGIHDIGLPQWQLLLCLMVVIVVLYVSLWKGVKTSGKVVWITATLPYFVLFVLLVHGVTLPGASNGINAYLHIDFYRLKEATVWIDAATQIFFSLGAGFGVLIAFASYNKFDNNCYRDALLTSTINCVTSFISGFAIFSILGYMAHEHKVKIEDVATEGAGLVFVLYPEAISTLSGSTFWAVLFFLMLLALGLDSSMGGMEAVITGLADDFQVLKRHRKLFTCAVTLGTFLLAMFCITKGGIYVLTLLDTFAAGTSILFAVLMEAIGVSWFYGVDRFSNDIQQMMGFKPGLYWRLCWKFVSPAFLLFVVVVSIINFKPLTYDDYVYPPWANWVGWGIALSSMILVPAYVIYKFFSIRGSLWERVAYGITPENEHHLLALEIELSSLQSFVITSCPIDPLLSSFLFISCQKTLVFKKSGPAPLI
Sequence of Norepinephrine transporter (Rattus norvegicus) (Q9WTR4 as listed by the source): as the sequence (Q9WTR4 whole entry) above
Sequence of D(2) dopamine receptor (Rattus norvegicus) (P61169 whole entry): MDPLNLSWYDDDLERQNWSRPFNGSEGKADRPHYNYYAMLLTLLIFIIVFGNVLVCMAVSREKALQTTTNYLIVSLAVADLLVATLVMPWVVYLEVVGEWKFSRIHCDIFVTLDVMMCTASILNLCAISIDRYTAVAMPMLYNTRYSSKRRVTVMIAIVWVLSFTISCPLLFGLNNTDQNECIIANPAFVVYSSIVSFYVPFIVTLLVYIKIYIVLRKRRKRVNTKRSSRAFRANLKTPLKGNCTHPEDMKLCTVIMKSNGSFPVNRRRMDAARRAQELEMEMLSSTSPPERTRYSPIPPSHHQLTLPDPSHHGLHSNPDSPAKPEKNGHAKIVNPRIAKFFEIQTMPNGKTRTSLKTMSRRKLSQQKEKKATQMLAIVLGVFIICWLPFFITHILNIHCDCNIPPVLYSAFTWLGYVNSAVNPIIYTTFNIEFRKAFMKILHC

| SMILES | Ki [1] [nM] | inhibition [2] [%] | inhibition [3] [%] | inhibition [4] [%] | Ki [5] [nM] | inhibition [9] [%] | behavior (Mus musculus [6]) | ED50 (Mus musculus [7]) [mg/kg] | ED50 (Mus musculus [8]) [mg/kg] |
| --- | --- | --- | --- | --- | --- | --- | --- | --- | --- |
| C[C@@]12CCCN1C[C@@H](c1ccc(Cl)cc1)c1ccccc12 | ~100 | 21 | – | – | ~100 | – | Weak | – | – |
| Clc1ccc([C@@H]2CN3CCC[C@H]3c3ccccc32)cc1 | – | – | – | – | – | – | Weak | 8.1 | 5.4 |
| Br.Oc1ccccc1[C@@H]1CN2CCC[C@@H]2c2ccccc21 | 8.8 | – | – | – | 360 | – | Weak | > 3 | ~2 |
| FC(F)(F)c1cccc([C@@H]2CN3CCC[C@@H]3c3ccccc32)c1 (stereo in doubt; (+)-37b) | 1.5 | – | – | – | 25.7 | – | – | – | – |
| Br.c1csc([C@H]2CN3CCC[C@H]3c3ccsc32)c1 | 14.6 | – | – | – | 39.8 | – | Weak | ~24 | ~30 |
| Br.Cn1ccc2c1[C@@H](c1ccccc1)CN1CCC[C@@H]21 | 7.5 | – | – | – | 9.8 | – | Weak | 2.4 | ~0.75 |
| CCN1Cc2ccccc2C(c2ccccc2)C1 (stereo not given) | 5.6 | – | – | – | 36.4 | – | Weak | ~10 | ~10 |
| Br.F[C@]1(c2ccccc2)CN2CCC[C@H]2c2ccccc21 | 30.7 | 6 | 26 | – | – | – | Weak | ~3 | 1.2 |
| Br.O=[N+]([O-])c1ccc([C@@H]2CN3CCC[C@@H]3c3ccccc32)cc1 | 3.4 | – | – | – | 94.2 | – | Weak | 0.17 | 0.08 |
| CSc1ccc([C@@H]2CN3CCC[C@@H]3c3ccccc32)cc1 (stereo in doubt; (-)-48b) | – | – | – | – | – | 5 | – | – | – |
| COc1cccc2c1[C@H](c1ccccc1)CN1CCC[C@H]21 | 11.5 | – | – | – | 12.3 | – | Weak | 10 | 1.2 |
| FC(F)(F)c1cc([C@@H]2CN3CCC[C@@H]3c3ccccc32)cc(C(F)(F)F)c1 | – | 25 | 5 | 58 | – | – | – | – | – |
| CCn1cc(C(=O)O)c(=O)c2ccc(Cc3ccccc3)nc21 [AMFONELIC ACID] | 41.1 | – | – | – | 7.2 | – | – | – | – |
| Br.CS(=O)(=O)c1ccc([C@@H]2CN3CCC[C@H]3c3ccccc32)cc1 | – | – | – | – | – | – | Weak | > 30 | 17.7 |
| C[C@@]12CCCN1C[C@H](c1ccc(Cl)cc1)c1ccccc12 | 3.8 | – | – | – | 7.6 | – | Weak | 6.8 | 1.5 |
| c1ccc([C@H]2CN3CCCC[C@H]3c3ccccc32)cc1 | 13.7 | – | – | – | > 1000 | – | Weak | > 30 | > 30 |
| c1ccc([C@H]2CN3CC[C@H]3c3ccccc32)cc1 | 6.3 | – | – | – | 81.6 | – | – | ~2 | 1.25 |
| CC(=O)Nc1ccc([C@@H]2CN3CCC[C@H]3c3ccccc32)cc1 | – | – | 57 | 27 | – | – | Weak | 4.4 | 1.8 |
| CN1Cc2c(N)cccc2C(c2ccccc2)C1 (stereo not given) [NOMIFENSINE] | – | – | – | – | – | – | Partial stimulant | 0.18 | 0.11 |
| Br.O[C@@]1(c2ccccc2)CN2CCC[C@H]2c2ccccc21 | 40.8 | – | – | – | 258 | – | Weak | ~25 | 6.2 |
| CSc1ccccc1[C@@H]1CN2CCC[C@@H]2c2ccccc21 | – | – | – | – | – | – | – | ~0.6 | ~0.6 |
| Clc1ccc([C@@H]2CN3CCC[C@@H]3c3ccccc32)c(Cl)c1 | – | – | – | – | – | – | – | ~2 | ~1 |
| Br.COc1ccc([C@@H]2CN3CCC[C@@H]3c3ccccc32)cc1 | 0.79 | – | – | – | 5.2 | – | Weak | 0.27 | 0.03 |
| Br.c1ccc2c(c1)[C@@H](C1CCCCC1)CN1CCC[C@@H]21 | 81 | – | – | – | 604 | – | Weak | 6.4 | 1.9 |
| Clc1ccc([C@@H]2CN3CCC[C@H]3c3ccccc32)cc1Cl | 16 | – | – | – | 30.8 | – | Weak | ~41 | 8 |
| N#Cc1ccc([C@@H]2CN3CCC[C@@H]3c3ccccc32)cc1 | – | – | – | – | – | – | – | ~2 | ~2 |

Further lines, with some results ahead:

| Ki [1] [nM] | inhibition [2] [%] | inhibition [3] [%] | inhibition [4] [%] | Ki [5] [nM] | inhibition [9] [%] | SMILES | behavior (Mus musculus [6]) | ED50 (Mus musculus [7]) [mg/kg] | ED50 (Mus musculus [8]) [mg/kg] |
| --- | --- | --- | --- | --- | --- | --- | --- | --- | --- |
| ~100 | 5 | 8 | – | – | – | FC(F)(F)c1cccc([C@@H]2CN3CCC[C@@H]3c3cccc(Cl)c32)c1 | – | – | – |
| – | -3 | -3 | 0 | – | – | FC(F)(F)c1cc([C@@H]2CN3CCC[C@H]3c3ccccc32)cc(C(F)(F)F)c1 | – | – | – |
| 29.9 | – | – | – | 230 | – | CCCCc1ccc([C@@H]2CN3CCC[C@@H]3c3ccccc32)cc1 | Weak | > 60 | 9.1 |
| 90.2 | – | – | – | 84.5 | – | NC(=O)c1ccc([C@@H]2CN3CCC[C@@H]3c3ccccc32)cc1 | – | – | – |
| 10.6 | – | – | – | 128 | – | FC(F)(F)c1ccc([C@@H]2CN3CCC[C@@H]3c3ccccc32)cc1 | – | > 3 | ~2 |
| – | 6 | 3 | 0 | – | – | O=C(O)c1ccccc1[C@@H]1CN2CCC[C@@H]2c2ccccc21 | – | – | – |
| 27.6 | – | – | – | 119 | – | Br.COc1ccc([C@@H]2CN3CCC[C@H]3c3ccccc32)cc1 | Weak | ~50 | 3 |
| 0.62 | – | – | – | 2.5 | – | Br.Clc1ccc2c(c1)[C@H]1CCCN1C[C@H]2c1ccccc1 | – | ~0.3 | ~0.5 |
| 11.5 | – | – | – | 279 | – | Fc1cccc(Cl)c1[C@@H]1CN2CCC[C@@H]2c2ccccc21 | – | > 3 | > 3 |
| – | -3 | 15 | 100 | – | – | c1ccc(C[C@@H]2CN3CCC[C@H]3c3ccccc32)cc1 | – | – | – |
| – | -6 | -1 | 12 | – | – | Cc1ccccc1[C@@H]1CN2CCC[C@H]2c2ccccc21 | – | – | – |
| 22.3 | – | – | – | 32.6 | 6 | Br.Oc1ccc([C@@H]2CN3CCC[C@H]3c3ccccc32)cc1O | Partial stimulant | > 30 | 1.8 |
| 32.6 | – | – | – | 168 | – | FC(F)(F)c1cccc([C@@H]2CN3CCCC3c3cc(Cl)ccc32)c1 (stereo not given in full) | – | – | – |
| 5.6 | – | – | – | 117 | – | Cc1ccccc1[C@@H]1CN2CCC[C@@H]2c2ccccc21 | – | ~1 | ~1 |
| 15 | – | – | – | 8.8 | – | COc1ccc(NC(=O)Nc2ccc([C@@H]3CN4CCC[C@H]4c4ccccc43)cc2)cc1 | – | – | – |
| 8.1 | – | – | – | 28.5 | – | O[C@]1(c2ccccc2)CN2CCC[C@H]2c2ccccc21 | Weak | 8.4 | 1.6 |
| 11.6 | – | – | – | 25.3 | – | Clc1cccc2c1[C@H](c1ccccc1)CN1CCC[C@H]21 | – | – | – |
| – | – | 0 | 7 | – | – | Br.c1ccc([C@@H]2Cc3ccccc3[C@@H]3CCCN23)cc1 | Weak | > 30 | 0.87 |
| 3.1 | – | – | – | 11.2 | – | FC(F)(F)c1ccc2c(c1)[C@H]1CCCN1C[C@H]2c1ccccc1 | – | – | – |
| 1.5 | – | – | – | 26.5 | – | Br.Brc1ccccc1[C@@H]1CN2CCC[C@@H]2c2ccccc21 | – | ~0.6 | ~1 |
| 117 | – | – | – | 24.5 | – | O=C(Nc1ccccc1)Nc1ccc([C@@H]2CN3CCC[C@@H]3c3ccccc32)cc1 | – | – | – |
| – | 4 | 0 | 12 | – | – | FC(F)(F)c1ccccc1[C@@H]1CN2CCC[C@H]2c2ccccc21 | – | – | – |
| 2.2 | – | – | – | 2.8 | – | COc1ccc2c(c1)[C@H]1CCCN1C[C@H]2c1ccccc1 | – | – | – |
| 33.8 | – | – | – | 65.1 | – | Clc1ccc([C@@H]2CN3CCC[C@H]3c3cc(Cl)ccc32)cc1 | Weak | > 100 | ~37 |
